The target of series [1] is Voltage-gated inwardly rectifying potassium channel KCNH2 (Homo sapiens, UniProt Q12809). Kind of series: Inhibition of human ERG expressed in CHOK1 cell membranes after 2 hrs by cy3b-dofetilide-based fluorescence polarization assay. Background: Fluorescence polarisation rises when a labelled molecule tumbles more slowly, as on binding a larger partner.
The target of series [2] is Tyrosine-protein kinase JAK1 (Homo sapiens, UniProt P23458). Kind of series: Inhibition of JAK1 (unknown origin).
Chain of Tyrosine-protein kinase JAK1 (P23458 whole entry): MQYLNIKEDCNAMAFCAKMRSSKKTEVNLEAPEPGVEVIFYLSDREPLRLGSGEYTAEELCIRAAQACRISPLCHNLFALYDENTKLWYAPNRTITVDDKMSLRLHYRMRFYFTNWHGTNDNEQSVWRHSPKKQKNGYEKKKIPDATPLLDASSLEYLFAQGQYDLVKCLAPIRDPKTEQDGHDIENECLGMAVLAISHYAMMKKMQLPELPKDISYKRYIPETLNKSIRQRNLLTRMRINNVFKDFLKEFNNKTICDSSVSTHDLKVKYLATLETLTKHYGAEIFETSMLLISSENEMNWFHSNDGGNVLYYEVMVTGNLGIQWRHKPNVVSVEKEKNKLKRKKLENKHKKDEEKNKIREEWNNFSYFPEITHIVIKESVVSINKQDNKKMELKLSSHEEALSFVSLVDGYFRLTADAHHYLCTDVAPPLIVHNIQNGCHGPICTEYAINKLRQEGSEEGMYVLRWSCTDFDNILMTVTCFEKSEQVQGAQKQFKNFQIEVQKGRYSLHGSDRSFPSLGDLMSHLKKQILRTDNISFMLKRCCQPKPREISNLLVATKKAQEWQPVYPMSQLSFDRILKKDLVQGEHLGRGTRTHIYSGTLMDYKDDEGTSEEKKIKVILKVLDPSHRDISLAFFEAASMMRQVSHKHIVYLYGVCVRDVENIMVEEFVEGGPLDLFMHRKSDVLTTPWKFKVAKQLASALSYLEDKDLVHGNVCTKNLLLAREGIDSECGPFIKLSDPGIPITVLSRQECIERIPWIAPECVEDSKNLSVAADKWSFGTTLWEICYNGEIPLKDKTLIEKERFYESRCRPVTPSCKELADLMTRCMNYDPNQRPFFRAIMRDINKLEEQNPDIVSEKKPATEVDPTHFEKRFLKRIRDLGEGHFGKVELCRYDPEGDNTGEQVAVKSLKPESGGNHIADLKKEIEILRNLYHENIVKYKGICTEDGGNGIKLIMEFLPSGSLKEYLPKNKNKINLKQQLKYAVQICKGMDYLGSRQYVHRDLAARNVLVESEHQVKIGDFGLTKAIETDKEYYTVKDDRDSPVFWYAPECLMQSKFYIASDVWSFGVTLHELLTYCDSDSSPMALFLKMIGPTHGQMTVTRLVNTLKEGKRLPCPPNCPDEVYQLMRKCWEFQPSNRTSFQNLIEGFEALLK
The target in series [3] is Vascular endothelial growth factor receptor 2 (Homo sapiens, UniProt P35968). Kind of series: Inhibition of KDR (unknown origin).
Chain of Vascular endothelial growth factor receptor 2 (P35968 whole entry): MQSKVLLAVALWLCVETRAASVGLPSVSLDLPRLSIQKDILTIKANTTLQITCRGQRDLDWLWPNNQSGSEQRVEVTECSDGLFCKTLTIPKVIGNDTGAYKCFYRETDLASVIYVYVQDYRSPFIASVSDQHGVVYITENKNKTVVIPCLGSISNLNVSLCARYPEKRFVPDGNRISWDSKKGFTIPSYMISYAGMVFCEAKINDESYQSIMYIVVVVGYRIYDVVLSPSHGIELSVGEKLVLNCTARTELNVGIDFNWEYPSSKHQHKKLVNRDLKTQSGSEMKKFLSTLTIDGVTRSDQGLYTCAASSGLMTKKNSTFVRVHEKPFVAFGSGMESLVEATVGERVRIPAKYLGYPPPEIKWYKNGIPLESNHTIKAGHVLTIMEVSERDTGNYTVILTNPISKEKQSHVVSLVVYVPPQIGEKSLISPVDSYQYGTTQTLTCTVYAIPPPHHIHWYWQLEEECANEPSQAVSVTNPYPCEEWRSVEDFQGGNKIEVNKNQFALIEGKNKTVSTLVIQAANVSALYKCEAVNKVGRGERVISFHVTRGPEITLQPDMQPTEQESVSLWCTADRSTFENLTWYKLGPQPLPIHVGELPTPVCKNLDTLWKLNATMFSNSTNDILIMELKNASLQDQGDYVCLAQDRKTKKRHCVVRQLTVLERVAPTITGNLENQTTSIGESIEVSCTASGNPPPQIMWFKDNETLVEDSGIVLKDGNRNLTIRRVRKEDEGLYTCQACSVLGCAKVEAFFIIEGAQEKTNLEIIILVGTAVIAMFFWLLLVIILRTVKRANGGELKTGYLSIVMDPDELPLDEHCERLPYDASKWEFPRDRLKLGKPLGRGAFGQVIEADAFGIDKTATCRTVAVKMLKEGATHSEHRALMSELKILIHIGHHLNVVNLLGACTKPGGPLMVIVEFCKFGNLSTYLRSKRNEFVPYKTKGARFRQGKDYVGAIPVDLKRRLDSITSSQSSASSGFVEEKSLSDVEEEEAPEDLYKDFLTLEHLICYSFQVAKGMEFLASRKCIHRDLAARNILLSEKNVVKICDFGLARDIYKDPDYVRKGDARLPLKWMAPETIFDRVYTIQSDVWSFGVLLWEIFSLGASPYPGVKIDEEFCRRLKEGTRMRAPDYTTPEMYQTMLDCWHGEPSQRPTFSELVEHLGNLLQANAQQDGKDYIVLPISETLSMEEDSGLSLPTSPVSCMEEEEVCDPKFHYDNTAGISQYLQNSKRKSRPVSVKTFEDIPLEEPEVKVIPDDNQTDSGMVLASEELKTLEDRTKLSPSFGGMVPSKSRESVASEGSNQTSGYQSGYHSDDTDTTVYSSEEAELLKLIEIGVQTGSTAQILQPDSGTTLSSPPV
Series [4] deals with Leucine-rich repeat serine/threonine-protein kinase 2 (Homo sapiens, UniProt Q5S007). Kind of series: Inhibition of LRRK2 (unknown origin).
Series [5] relates to Rattus norvegicus. Kind of series: In vivo inhibition of SYK-stimulated Fc-gamma receptor mediated immune complex activation in CD rat assessed as reduction in cutaneous reverse passive Arthus reaction at 10 mg/kg, po preincubated for 1 hr followed by ovalbumin challenge with Evans blue dye measured after 4 hrs by spectrophotometric analysis. In kind it is functional. The method in brief: (§1)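 Male CD rats (175–200 g, 8 per group, observer blind) got an oral suspension in 1% methylcellulose 1 h before challenge, with blood sampled for exposure. Challenge was iv 1% ovalbumin in saline (10 mg/kg) with 1% Evans blue. Ten min later, under isoflurane, rabbit anti-OVA IgG went intradermally at three left sites, control rabbit IgG on the right. At 4 h, 12 mm skin punches went into formamide, 16 h at 80 °C.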

Series [6] is described as follows: Half life in rat at 3 mg/kg, po or 1 mg/kg, iv. In kind it is ADME, organism-based. To be noted: in vivo. A digest of the protocol:
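Screening PK in rats: oral dosing at 3 mg/kg (n = 3) and intravenous dosing at 1 mg/kg (n = 1). Blood clearance, volume of distribution at steady state, half-life and oral bioavailability were derived from these profiles.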

Series [7] deals with Rattus norvegicus. Kind of series: In vivo inhibition of SYK-stimulated Fc-gamma receptor mediated immune complex activation in CD rat assessed as reduction in cutaneous reverse passive Arthus reaction at 30 mg/kg, po preincubated for 1 hr followed by ovalbumin challenge with Evans blue dye measured after 4 hrs by spectrophotometric analysis. It counts as functional. A digest of the protocol:
as §1

Series [8] deals with Tyrosine-protein kinase BTK (Homo sapiens, UniProt Q06187). Kind of series: Inhibition of BTK (unknown origin).
Chain of Tyrosine-protein kinase BTK (Q06187 whole entry): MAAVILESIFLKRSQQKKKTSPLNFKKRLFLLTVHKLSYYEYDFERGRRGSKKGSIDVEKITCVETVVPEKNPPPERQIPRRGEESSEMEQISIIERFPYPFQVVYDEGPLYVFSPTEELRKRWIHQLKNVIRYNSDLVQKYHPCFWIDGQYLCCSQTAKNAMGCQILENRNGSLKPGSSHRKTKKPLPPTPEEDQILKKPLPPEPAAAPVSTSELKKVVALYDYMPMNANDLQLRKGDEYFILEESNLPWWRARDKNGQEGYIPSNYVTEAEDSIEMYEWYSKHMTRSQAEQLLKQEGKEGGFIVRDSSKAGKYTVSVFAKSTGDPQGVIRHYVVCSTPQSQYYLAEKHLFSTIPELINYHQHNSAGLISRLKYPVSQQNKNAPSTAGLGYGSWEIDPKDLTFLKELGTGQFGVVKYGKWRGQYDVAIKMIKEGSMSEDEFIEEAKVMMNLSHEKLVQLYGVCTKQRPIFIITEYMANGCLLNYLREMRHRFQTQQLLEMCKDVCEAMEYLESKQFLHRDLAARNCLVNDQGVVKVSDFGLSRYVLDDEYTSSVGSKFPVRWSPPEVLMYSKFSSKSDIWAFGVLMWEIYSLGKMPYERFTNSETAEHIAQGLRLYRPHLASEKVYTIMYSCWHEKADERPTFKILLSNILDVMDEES
Series [9] addresses T1, Tyrosine-protein kinase SYK (Homo sapiens, UniProt P43405). Kind of series: Inhibition of N-terminal 6His-tagged full length human recombinant SYK expressed in baculovirus using Biotin-AAAEEIYGEI as substrate after 60 mins by TR-FRET assay. A general note: Time-resolved FRET reads energy transfer from a long-lived donor to a nearby acceptor.
Series [10] can be described thus: Genotoxicity in Salmonella typhimurium TA1537 at 5000 ug/plate in absence of metabolic activation by Ames test. It counts as toxicity. To be noted: salmonella enterica subsp. enterica serovar typhimurium. A general note: In the Ames test, an excess of revertant colonies over the control signals mutagenicity.
The nature of series [11]: Genotoxicity in Salmonella typhimurium TA1537 at 5000 ug/plate in presence of metabolic activation by Ames test. It counts as toxicity. To be noted: salmonella enterica subsp. enterica serovar typhimurium.
Series [12] concerns Rattus norvegicus. Kind of series: In vivo inhibition of SYK-stimulated Fc-gamma receptor mediated immune complex activation in po dosed CD rat assessed as reduction in cutaneous reverse passive Arthus reaction preincubated for 1 hr followed by ovalbumin challenge with Evans blue dye measured after 4 hrs by spectrophotometric analysis. It counts as functional, organism-based. The method in brief: as §1

Series [13] has as its target T1, Tyrosine-protein kinase SYK. Kind of series: Inhibition of SYK in human B cells assessed as suppression of anti-IgM-induced CD69 surface expression preincubated for 30 mins followed by anti-IgM addition measured after 3.5 hrs by flow cytometric analysis. In kind it is cell-based.
In another series the target is Aurora kinase B (Homo sapiens, UniProt Q96GD4). Kind of series: Inhibition of N-terminal-6His-tagged full length human Aurora B expressed in baculovirus using 5FAM-PKA-tide as substrate after 120 mins by fluorescence polarization assay.
Chain of Aurora kinase B (Q96GD4 whole entry): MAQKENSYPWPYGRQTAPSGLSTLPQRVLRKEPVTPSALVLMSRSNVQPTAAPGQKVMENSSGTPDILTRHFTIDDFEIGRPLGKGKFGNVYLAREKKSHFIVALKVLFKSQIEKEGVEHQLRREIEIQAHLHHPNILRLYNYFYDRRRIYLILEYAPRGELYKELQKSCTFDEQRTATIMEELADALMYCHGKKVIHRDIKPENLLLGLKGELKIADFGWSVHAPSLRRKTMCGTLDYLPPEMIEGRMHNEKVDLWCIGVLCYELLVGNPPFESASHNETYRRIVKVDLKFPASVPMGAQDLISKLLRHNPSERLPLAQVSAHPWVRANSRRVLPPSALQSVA
A short description of series [14]: AUC in rat at 3 mg/kg, po. In kind it is ADME, organism-based. To be noted: in vivo.
Series [15] is described as follows: Dissociation constant, pKa of the compound. It counts as physicochemical.
Series [16] can be described thus: Cmax in rat at 3 mg/kg, po. In kind it is ADME, organism-based. Also on record: dose 3 mg/kg, route oral. To be noted: in vivo.

Bounds are passed on as bounds.

Chain of Voltage-gated inwardly rectifying potassium channel KCNH2 (Q12809 whole entry): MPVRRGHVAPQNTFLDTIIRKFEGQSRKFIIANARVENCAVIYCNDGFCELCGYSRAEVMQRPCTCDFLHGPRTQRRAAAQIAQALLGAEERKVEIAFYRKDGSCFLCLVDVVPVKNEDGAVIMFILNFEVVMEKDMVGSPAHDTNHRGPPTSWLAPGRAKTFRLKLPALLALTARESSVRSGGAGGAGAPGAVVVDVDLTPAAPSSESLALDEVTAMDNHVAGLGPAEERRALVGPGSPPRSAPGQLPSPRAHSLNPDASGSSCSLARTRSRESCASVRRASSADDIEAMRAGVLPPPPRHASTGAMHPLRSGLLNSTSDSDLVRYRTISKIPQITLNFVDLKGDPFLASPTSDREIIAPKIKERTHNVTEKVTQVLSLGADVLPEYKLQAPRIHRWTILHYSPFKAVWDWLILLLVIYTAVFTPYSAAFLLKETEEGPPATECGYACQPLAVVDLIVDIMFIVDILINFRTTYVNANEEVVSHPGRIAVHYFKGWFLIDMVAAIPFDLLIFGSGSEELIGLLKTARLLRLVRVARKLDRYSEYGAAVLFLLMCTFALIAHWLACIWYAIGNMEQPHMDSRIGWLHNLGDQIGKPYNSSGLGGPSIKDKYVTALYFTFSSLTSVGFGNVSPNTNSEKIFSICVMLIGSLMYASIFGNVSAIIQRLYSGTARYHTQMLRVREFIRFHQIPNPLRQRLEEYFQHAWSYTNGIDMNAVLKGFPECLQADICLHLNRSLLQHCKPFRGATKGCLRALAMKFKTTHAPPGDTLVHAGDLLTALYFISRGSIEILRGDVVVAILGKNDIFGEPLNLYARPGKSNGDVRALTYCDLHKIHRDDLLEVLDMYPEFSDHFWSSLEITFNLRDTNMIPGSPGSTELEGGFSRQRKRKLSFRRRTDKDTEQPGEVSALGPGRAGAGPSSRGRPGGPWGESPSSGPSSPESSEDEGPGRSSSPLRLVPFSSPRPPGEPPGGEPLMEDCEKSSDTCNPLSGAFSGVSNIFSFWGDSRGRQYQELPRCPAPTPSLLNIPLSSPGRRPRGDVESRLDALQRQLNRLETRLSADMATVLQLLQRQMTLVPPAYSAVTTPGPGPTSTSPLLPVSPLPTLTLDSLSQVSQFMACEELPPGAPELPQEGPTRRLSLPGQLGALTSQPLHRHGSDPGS

`Cc1ccc(-c2cc3nccnc3c(NCCCCN)n2)cc1`: the results for the IC50 in [1], in [2] and in [3] were 15800 nM, 2000 nM and 1580 nM, respectively.
Take `Cn1cc(-c2cc3nccnc3c(NC[C@@H]3CNCCO3)n2)cn1`: the IC50 in series [4] is 251 nM; in series [1] it was above 50100 nM; in series [8], 251 nM; in [2] it was 501 nM; in series [9], 63.1 nM; in [13], 158 nM. In the series on Rattus norvegicus [5], the inhibition in vivo at 10 mg/kg was determined as 45%. Further, in [6], the half-life was 1.7 h. In addition, in the series with Rattus norvegicus [7], the inhibition in vivo at 30 mg/kg stood at 85%. The Activity result in [10] and in [11] was “Non-Toxic” in each case. In the series on Rattus norvegicus [12], the inhibition result was “Dose-dependent effect”.
For the compound `Cn1cc(-c2cc3nccnc3c(OCC3CNCC(F)(F)C3)n2)cn1` (racemic), the IC50 on Aurora kinase B was 63.1 nM; in series [1], above 50100 nM; in series [9], 158 nM; in series [13], 631 nM. Also, in [14], the AUC is 296 ng·h/mL. The compound also came in with a pKa in [15] of 7. Moreover, the Cmax in [16] turned out to be 148 ng/mL.
In the case of `Cn1cc(-c2cc3nccnc3c(NCC3CNCC(F)(F)C3)n2)cn1` (racemic), the IC50 is 501 nM against Aurora kinase B, above 50100 nM in [1], 316 nM in [9] and 2000 nM in series [13]. The compound also came in with an AUC in [14] of 216 ng·h/mL. In series [15], this compound gave a pKa of 6.9. Besides, the highest level in [16] (Cmax) was 96 ng/mL.

As usually defined, the IC50 is the point on the concentration scale where inhibition reaches its midpoint. Broadly, the inhibition in vivo is the relative decrease from the control value, in per cent. By half-life is commonly meant the time in which the quantity being followed falls by half. A lower half-life goes with fast loss. For orientation: AUC means the area under the concentration-time curve, a measure of exposure. Read a high AUC as more exposure. One may read the pKa as the pH at which an ionisable group is half protonated. A high value points to a weaker acid or stronger base. What is called Cmax is the highest concentration seen after dosing.

Values taken from ChEMBL document CHEMBL4431389, “Optimisation of a novel series of potent and orally bioavailable azanaphthyridine SYK inhibitors” (Bioorg Med Chem Lett, 2016).
